# Experimental data as given in ChEMBL document CHEMBL1250448, “Inhibitor hijacking of Akt activation” (Nat Chem Biol, 2009).
# Active and inactive are the calls of the source. No cut-off for these calls is given here.
# Tests used:
# [1] = target: RAC-alpha serine/threonine-protein kinase (Homo sapiens, UniProt P31749); assay: Induction of AKT1 Thr308 phosphorylation expressed in IGF1-stimulated HEK293 cells treated 20 mins before IGF1 stimulation by immunoblotting; assay type: cell-based
# In short: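 HEK293 cells (not transfected), serum-starved overnight, then given inhibitor for 20 min before 50 ng/ml IGF-1 for a further 10 min. Cells detached in ice-cold Ca/Mg-free PBS with 0.04% EDTA and lysed in Tris pH 7.5 Triton buffer with protease/phosphatase inhibitors. Lysates cleared at 14000 g, protein equalised by Bradford, and pThr308, pSer473 and GSK3β pSer9 read by immunoblot with ECL.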
# [2] = system: Receptor-type tyrosine-protein kinase FLT3 (Homo sapiens), P36888 [D835Y]; assay: Inhibition of FLT3 D835Y mutant at 1 uM in presence of 10 uM ATP by Select Screen kinase assay relative to untreated control
# In short: (§1)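 Part of a 220-kinase panel of purified kinases, each tested with compound at 1 μM. Percent inhibition was measured in the Invitrogen SelectScreen profiling assay.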
# [3] = target: Death-associated protein kinase 3 (Homo sapiens) (UniProt O43293); assay: Inhibition of DAPK3 at 1 uM in presence of 10 uM ATP by Select Screen kinase assay relative to untreated control; in short: as §1
# [4] = target: cGMP-dependent protein kinase 1 (Homo sapiens) (UniProt Q13976); assay: Inhibition of PRKG1 at 1 uM in presence of 10 uM ATP by Select Screen kinase assay relative to untreated control
# [5] = target: Serine/threonine-protein kinase D1 (Homo sapiens) (UniProt Q15139); assay: Inhibition of PRKD1 at 1 uM in presence of 10 uM ATP by Select Screen kinase assay relative to untreated control
# [6] = target: Tyrosine-protein kinase Mer (Homo sapiens) (UniProt Q12866); assay: Inhibition of MERTK at 1 uM in presence of 10 uM ATP by Select Screen kinase assay relative to untreated control
# In short: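 Single-concentration profiling at 1 μM against a panel of 220 purified kinases, run as an outsourced SelectScreen kinase profiling service. Activity is expressed as percent inhibition.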
# [7] = target: Aurora kinase A (Homo sapiens) (UniProt O14965); assay: Inhibition of STK6 at 1 uM in presence of 10 uM ATP by Select Screen kinase assay relative to untreated control
# In short: (§2)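 Commercial SelectScreen profiling panel of 220 purified kinases. Each kinase was tested at a single inhibitor concentration of 1 μM, and activity was expressed as percent inhibition.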
# [8] = target: cAMP-dependent protein kinase catalytic subunit PRKX (Homo sapiens) (UniProt P51817); assay: Inhibition of PRKX at 1 uM in presence of 10 uM ATP by Select Screen kinase assay relative to untreated control
# [9] = target: Ribosomal protein S6 kinase alpha-6 (Homo sapiens) (UniProt Q9UK32); assay: Inhibition of RPS6KA6 at 1 uM in presence of 10 uM ATP by Select Screen kinase assay relative to untreated control; in short: as §2
# [10] = system: Tyrosine-protein kinase ABL1 (Homo sapiens), P00519 [E255K]; assay: Inhibition of ABL1 E255K mutant at 1 uM in presence of 10 uM ATP by Select Screen kinase assay relative to untreated control
# In short: (§3)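 Single-point screen at 1 μM against a panel of 220 purified kinases, run by Invitrogen staff as a SelectScreen profiling service. Read-out is percent inhibition of kinase activity.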
# [11] = target: Beta-adrenergic receptor kinase 1 (Homo sapiens) (UniProt P25098); assay: Inhibition of ADRBK1 at 1 uM in presence of 10 uM ATP by Select Screen kinase assay relative to untreated control; in short: as §3
# [12] = target: Serine/threonine-protein kinase PAK 6 (Homo sapiens) (UniProt Q9NQU5); assay: Inhibition of PAK6 at 1 uM in presence of 10 uM ATP by Select Screen kinase assay relative to untreated control
# [13] = target: Ephrin type-B receptor 4 (Homo sapiens) (UniProt P54760); assay: Inhibition of EPHB4 at 1 uM in presence of 10 uM ATP by Select Screen kinase assay relative to untreated control; in short: as §3
# [14] = target: Tyrosine-protein kinase BTK (Homo sapiens) (UniProt Q06187); assay: Inhibition of BTK at 1 uM in presence of 10 uM ATP by Select Screen kinase assay relative to untreated control; in short: as §3
# [15] = target: Ribosomal protein S6 kinase beta-1 (Homo sapiens, UniProt P23443); assay: Inhibition of RPS6KB1 at 1 uM in presence of 10 uM ATP by Select Screen kinase assay relative to untreated control
# [16] = target: Rho-associated protein kinase 2 (Homo sapiens) (UniProt O75116); assay: Inhibition of ROCK2 at 1 uM in presence of 10 uM ATP by Select Screen kinase assay relative to untreated control
# In short: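 Profiling panel of 220 purified kinases (SelectScreen), each compound tested at 1 μM. Read-out is percent inhibition of kinase activity.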
# [17] = target: Protein kinase C beta type (Homo sapiens) (UniProt P05771); assay: Inhibition of PRKCB1 at 1 uM in presence of 10 uM ATP by Select Screen kinase assay relative to untreated control
# [18] = target: Serine/threonine-protein kinase Chk1 (Homo sapiens) (UniProt O14757); assay: Inhibition of CHEK1 at 1 uM in presence of 10 uM ATP by Select Screen kinase assay relative to untreated control; in short: as §3
# [19] = target: cGMP-dependent protein kinase 2 (Homo sapiens) (UniProt Q13237); assay: Inhibition of PRKG2 at 1 uM in presence of 10 uM ATP by Select Screen kinase assay relative to untreated control
# [20] = target: Dual specificity protein kinase CLK2 (Homo sapiens) (UniProt P49760); assay: Inhibition of CLK2 at 1 uM in presence of 10 uM ATP by Select Screen kinase assay relative to untreated control; in short: as §1
# [21] = target: Dual specificity tyrosine-phosphorylation-regulated kinase 1B (Homo sapiens) (UniProt Q9Y463); assay: Inhibition of DYRK1B at 1 uM in presence of 10 uM ATP by Select Screen kinase assay relative to untreated control; in short: as §1
# [22] = target: Ribosomal protein S6 kinase alpha-1 (Homo sapiens) (UniProt Q15418); assay: Inhibition of RPS6KA1 at 1 uM in presence of 100 uM ATP by Select Screen kinase assay relative to untreated control
# [23] = target: Casein kinase II subunit alpha' (Homo sapiens) (UniProt P19784); assay: Inhibition of CSNK2A2 at 1 uM in presence of 10 uM ATP by Select Screen kinase assay relative to untreated control; in short: as §1
# [24] = target: Tyrosine-protein kinase ABL1 (Homo sapiens) (UniProt P00519); assay: Inhibition of ABL1 at 1 uM in presence of 10 uM ATP by Select Screen kinase assay relative to untreated control; in short: as §3
# [25] = target: Testis-specific serine/threonine-protein kinase 2 (Homo sapiens) (UniProt Q96PF2); assay: Inhibition of STK22B at 1 uM in presence of 10 uM ATP by Select Screen kinase assay relative to untreated control; in short: as §2
# Tyrosine-protein kinase ABL1 (Homo sapiens), P00519 [E255K], sequence (P00519 whole entry E255K): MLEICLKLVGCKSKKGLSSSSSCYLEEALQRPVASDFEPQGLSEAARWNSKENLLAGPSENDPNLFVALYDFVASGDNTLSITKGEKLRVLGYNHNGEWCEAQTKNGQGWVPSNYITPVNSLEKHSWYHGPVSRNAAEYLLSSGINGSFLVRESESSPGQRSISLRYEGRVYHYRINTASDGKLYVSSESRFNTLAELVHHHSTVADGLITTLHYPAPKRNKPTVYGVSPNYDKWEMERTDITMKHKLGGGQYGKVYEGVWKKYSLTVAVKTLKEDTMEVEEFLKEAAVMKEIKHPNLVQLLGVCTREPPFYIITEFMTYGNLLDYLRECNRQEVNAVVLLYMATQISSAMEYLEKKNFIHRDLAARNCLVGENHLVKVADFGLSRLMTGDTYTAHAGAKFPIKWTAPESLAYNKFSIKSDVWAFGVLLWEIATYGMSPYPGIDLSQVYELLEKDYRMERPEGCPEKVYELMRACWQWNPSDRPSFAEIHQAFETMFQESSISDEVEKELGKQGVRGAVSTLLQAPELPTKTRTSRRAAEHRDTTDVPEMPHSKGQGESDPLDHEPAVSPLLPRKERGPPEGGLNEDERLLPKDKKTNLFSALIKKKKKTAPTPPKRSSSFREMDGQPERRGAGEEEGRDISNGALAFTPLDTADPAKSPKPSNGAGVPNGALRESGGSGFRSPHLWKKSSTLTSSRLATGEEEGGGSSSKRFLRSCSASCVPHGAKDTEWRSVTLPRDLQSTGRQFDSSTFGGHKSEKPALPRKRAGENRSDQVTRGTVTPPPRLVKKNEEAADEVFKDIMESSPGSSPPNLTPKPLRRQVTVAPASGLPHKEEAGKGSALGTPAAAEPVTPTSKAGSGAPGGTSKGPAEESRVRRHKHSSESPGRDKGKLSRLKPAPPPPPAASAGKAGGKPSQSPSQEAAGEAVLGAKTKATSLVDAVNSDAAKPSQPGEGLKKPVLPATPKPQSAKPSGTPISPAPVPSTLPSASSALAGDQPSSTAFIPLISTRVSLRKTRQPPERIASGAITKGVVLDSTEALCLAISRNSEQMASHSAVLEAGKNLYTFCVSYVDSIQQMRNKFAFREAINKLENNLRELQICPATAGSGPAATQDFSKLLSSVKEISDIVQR
# RAC-alpha serine/threonine-protein kinase, sequence (P31749 whole entry): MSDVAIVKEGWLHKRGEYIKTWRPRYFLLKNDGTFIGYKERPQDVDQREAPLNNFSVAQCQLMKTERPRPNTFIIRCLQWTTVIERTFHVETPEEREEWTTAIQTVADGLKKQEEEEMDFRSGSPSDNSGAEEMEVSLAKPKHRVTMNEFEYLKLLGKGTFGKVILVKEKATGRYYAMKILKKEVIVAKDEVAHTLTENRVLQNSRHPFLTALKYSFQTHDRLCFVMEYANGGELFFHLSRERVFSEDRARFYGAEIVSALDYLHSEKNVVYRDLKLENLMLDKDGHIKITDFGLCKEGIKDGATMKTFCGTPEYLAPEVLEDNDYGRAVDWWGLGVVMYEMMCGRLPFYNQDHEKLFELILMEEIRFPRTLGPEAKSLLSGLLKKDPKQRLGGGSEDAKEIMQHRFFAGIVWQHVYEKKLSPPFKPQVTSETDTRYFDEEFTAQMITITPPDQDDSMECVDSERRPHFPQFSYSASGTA
# Ribosomal protein S6 kinase alpha-1 (Homo sapiens), sequence (Q15418 whole entry): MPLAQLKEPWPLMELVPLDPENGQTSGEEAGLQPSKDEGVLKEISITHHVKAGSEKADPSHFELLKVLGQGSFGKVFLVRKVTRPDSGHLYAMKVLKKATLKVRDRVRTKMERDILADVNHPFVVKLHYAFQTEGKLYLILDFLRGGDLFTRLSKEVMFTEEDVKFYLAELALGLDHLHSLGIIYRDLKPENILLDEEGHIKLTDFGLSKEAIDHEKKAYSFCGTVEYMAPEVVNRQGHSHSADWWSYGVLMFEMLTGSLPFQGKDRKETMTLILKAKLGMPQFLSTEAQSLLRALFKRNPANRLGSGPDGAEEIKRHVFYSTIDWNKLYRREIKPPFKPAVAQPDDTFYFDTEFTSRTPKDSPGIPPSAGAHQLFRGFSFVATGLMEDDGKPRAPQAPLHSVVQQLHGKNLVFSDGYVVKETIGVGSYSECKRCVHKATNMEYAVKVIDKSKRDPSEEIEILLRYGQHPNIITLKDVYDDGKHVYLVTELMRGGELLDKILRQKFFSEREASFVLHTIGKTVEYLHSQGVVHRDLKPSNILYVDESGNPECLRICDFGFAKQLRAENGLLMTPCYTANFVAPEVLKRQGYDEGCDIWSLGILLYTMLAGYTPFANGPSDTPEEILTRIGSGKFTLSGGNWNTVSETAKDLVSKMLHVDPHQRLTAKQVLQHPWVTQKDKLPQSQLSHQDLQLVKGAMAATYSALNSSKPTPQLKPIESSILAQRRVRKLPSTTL
# Dual specificity protein kinase CLK2 (Homo sapiens), sequence (P49760 whole entry, looked up): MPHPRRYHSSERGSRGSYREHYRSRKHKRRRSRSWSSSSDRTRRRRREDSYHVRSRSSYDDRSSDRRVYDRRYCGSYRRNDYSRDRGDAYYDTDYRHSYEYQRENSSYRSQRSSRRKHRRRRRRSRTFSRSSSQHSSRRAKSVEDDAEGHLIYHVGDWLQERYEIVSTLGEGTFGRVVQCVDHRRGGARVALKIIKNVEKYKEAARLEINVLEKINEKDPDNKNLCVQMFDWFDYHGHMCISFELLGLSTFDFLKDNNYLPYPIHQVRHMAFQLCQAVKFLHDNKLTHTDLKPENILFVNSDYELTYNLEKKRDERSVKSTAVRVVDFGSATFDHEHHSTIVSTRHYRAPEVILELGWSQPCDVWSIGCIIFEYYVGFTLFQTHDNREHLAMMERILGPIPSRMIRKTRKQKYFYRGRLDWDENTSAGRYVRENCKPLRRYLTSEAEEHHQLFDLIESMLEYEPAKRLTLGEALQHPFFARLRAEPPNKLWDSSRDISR
# cGMP-dependent protein kinase 2 (Homo sapiens), sequence (Q13237 whole entry): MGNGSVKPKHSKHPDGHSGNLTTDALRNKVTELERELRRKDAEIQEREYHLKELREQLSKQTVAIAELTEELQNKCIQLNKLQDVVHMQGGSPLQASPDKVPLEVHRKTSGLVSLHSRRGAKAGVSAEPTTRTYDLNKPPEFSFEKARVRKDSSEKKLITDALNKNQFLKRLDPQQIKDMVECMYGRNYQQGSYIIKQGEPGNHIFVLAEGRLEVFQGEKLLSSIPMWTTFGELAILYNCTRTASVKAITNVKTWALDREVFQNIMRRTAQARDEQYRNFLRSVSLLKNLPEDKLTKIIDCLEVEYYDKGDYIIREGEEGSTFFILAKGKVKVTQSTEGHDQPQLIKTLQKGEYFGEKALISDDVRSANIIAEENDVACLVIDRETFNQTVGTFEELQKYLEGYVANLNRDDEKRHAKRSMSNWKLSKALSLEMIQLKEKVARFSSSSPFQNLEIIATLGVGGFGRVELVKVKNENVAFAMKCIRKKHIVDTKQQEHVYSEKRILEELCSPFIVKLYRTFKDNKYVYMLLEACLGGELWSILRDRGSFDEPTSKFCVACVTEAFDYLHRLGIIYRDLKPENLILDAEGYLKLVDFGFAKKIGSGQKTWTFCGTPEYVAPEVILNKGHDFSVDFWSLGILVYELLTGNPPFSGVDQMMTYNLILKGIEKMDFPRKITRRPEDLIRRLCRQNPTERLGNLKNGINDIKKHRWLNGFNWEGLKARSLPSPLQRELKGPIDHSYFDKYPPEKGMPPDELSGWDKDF
# Tyrosine-protein kinase Mer (Homo sapiens), sequence (Q12866 whole entry): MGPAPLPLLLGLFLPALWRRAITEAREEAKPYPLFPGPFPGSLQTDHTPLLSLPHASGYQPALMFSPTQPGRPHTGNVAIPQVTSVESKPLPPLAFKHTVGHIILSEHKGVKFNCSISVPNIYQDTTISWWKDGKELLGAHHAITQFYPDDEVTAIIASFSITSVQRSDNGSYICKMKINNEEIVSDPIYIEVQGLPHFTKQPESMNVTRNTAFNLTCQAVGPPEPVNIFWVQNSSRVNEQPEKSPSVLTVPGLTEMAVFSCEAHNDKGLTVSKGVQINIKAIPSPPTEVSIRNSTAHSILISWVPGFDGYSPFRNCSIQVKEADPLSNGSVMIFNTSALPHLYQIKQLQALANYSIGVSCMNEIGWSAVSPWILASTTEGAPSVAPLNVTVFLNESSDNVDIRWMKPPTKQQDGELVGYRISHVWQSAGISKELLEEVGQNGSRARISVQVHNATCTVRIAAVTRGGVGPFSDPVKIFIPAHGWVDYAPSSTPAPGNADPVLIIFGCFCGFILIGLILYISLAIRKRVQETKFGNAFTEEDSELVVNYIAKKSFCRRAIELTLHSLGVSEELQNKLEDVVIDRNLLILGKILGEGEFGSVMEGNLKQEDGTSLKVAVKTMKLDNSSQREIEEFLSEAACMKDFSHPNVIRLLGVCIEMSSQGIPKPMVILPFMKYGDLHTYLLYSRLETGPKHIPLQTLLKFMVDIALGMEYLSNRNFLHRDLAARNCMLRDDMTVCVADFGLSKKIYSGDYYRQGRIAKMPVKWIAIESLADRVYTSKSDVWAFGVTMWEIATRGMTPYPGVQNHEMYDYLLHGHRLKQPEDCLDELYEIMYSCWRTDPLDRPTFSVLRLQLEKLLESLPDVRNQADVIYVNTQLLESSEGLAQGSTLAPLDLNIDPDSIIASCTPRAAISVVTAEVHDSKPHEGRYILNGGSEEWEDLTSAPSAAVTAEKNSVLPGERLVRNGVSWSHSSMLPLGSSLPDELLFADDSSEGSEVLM
# Aurora kinase A (Homo sapiens), sequence (O14965 whole entry): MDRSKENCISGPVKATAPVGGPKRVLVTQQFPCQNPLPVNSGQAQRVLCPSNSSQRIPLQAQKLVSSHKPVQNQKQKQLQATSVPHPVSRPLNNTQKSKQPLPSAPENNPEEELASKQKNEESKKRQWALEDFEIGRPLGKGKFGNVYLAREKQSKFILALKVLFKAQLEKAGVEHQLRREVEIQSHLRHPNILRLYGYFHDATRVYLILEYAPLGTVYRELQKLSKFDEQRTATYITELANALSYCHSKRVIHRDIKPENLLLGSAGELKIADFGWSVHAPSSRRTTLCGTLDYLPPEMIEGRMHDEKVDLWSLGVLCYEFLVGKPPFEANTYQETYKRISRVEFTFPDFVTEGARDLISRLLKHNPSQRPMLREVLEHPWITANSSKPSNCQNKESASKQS
# Tyrosine-protein kinase ABL1 (Homo sapiens), sequence (P00519 whole entry): as the sequence (P00519 whole entry E255K) above, with K255E counted along it
inhibition [2],inhibition [4],inhibition [5],inhibition [6],inhibition [7],inhibition [8],inhibition [9],inhibition [10],inhibition [11],inhibition [12],inhibition [13],inhibition [14],inhibition [15],inhibition [16],inhibition [17],inhibition [18],inhibition [19],inhibition [20],Compound,Activity [1],inhibition [3],other results
,,,,,,,,,,,,,,,,,,CCCc1cc(-c2cncc(OC[C@@H](N)Cc3c[nH]c4ccccc34)c2)cc2c(C)n[nH]c12,inactive,,
,,,,,,,,,,,,,,,,,,Cc1n[nH]c2ccc(-c3cncc(OC[C@@H](N)Cc4c[nH]c5ccccc45)c3)cc12,Active,,
100%,22%,71%,17%,97%,105%,58%,26%,15%,11%,8%,23%,29%,72%,28%,75%,29%,70%,O=C(NCCCNc1nc(Nc2cccc(NC(=O)N3CCCC3)c2)ncc1I)c1cccs1,,13%,inhibition [21]: 26%; inhibition [22]: 42%; inhibition [23]: 26%; inhibition [24]: 37%; inhibition [25]: 2%
71%,52%,5%,16%,22%,21%,28%,5%,8%,5%,11%,11%,80%,2%,35%,19%,92%,85%,COc1ccccc1N1CCN(c2ncnc3[nH]nc(Br)c23)CC1,,14%,inhibition [21]: 43%; inhibition [22]: 63%; inhibition [23]: 27%; inhibition [24]: 12%; inhibition [25]: 3%
